Measurements reported in ChEMBL document CHEMBL4316592, “Synthesis of new derivatives of boehmeriasin A and their biological evaluation in liver cancer” (Eur J Med Chem, 2019).
Calls of active or inactive are those of the source. No cut-off for these calls is given here.

Columns and labels:
Huh-7 [1] = assay: Cytotoxicity against human HuH7 cells after 72 hrs by SRB assay; assay type: functional, cell-based
Summary of the method: (§1)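 SRB assay. Cells plated per well (HCT116 3000; Huh7, Hep3B, HepG2, MCF-7 2000; Mahlavu, FOCUS, SNU475 1000) and grown 24 h. Compounds came from 20 mM DMSO stocks and were tested in triplicate, 40 to 2,5 (or 2,5 to 0,03) per printed range, for 72 h. Cells fixed in 10% TCA, stained with 0.4% SRB, dye dissolved in 10 mM Tris, A515 read. IC50 derived after DMSO normalization.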

Mahlavu [2] = assay: Cytotoxicity against human Mahlavu cells after 72 hrs by SRB assay; assay type: functional, cell-based; summary of the method: as §1
MCF7 = assay: Cytotoxicity against human MCF7 cells after 72 hrs by SRB assay; assay type: functional, cell-based; summary of the method: as §1
HCT-116 = assay: Cytotoxicity against human HCT116 cells after 72 hrs by SRB assay; assay type: functional, cell-based; summary of the method: as §1
Hep 3B2 = assay: Cytotoxicity against human Hep3B cells after 72 hrs by SRB assay; assay type: functional, cell-based; summary of the method: as §1
HepG2 = assay: Cytotoxicity against human HepG2 cells after 72 hrs by SRB assay; assay type: functional, cell-based; conditions: hepg2; summary of the method: as §1
SNU-475 = assay: Cytotoxicity against human SNU475 cells after 72 hrs by SRB assay; assay type: functional, cell-based; summary of the method: as §1
[3] = Cytotoxicity against human FOCUS cells after 72 hrs by SRB assay; assay type: functional, cell-based; summary of the method: as §1
MCF-12A = assay: Cytotoxicity against human MCF12A cells after 72 hrs by SRB assay; assay type: cell-based
Huh-7 [4] = assay: Induction of apoptosis in human HuH7 cells assessed as increase in cytochrome C levels by Hoechst staining-based assay; assay type: functional, cell-based
Summary of the method: (§2)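 Cells were seeded on coverslips and treated after 24 h with compound at a single concentration for 72 h. Camptothecin was the positive control, with DMSO solvent control at matched volume. Cells were fixed in ice-cold methanol for 15 min, then given anti-cytochrome c (1:100 in 0.1% TBS-Tween) for 1 h and FITC secondary (1:200) for 1 h. Nuclei were counterstained and imaged by fluorescence microscopy.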

Mahlavu [5] = assay: Induction of apoptosis in human Mahlavu cells assessed as increase in cytochrome C levels by Hoechst staining-based assay; assay type: functional, cell-based; summary of the method: as §2
MCF-10A = assay: Cytotoxicity against human MCF10A cells after 72 hrs by SRB assay; assay type: cell-based
Mahlavu [6] = assay: Induction of apoptosis in human Mahlavu cells assessed as chromatin condensation at 1 uM by Hoechst staining-based assay; assay type: functional, cell-based
Mahlavu [7] = assay: Induction of apoptosis in human Mahlavu cells assessed as apoptotic body formation at 1 uM by Hoechst staining-based assay; assay type: functional, cell-based
Huh-7 [8] = assay: Induction of apoptosis in human HuH7 cells assessed as viable cells at 1 uM after 24 hrs by Annexin V-FITC/propidium iodide staining-based flow cytometric analysis (reference value: 97.30%); assay type: functional; conditions: Huh-7, 24 h, read-out: Activity
Huh-7 [9] = assay: Induction of apoptosis in human HuH7 cells assessed as early apoptotic cells at 1 uM after 24 hrs by Annexin V-FITC/propidium iodide staining-based flow cytometric analysis (reference value: 0.17%); assay type: functional
Huh-7 [10] = assay: Induction of apoptosis in human HuH7 cells assessed as late apoptotic cells at 1 uM after 24 hrs by Annexin V-FITC/propidium iodide staining-based flow cytometric analysis (reference value: 2.51%); assay type: functional
Huh-7 [11] = assay: Induction of apoptosis in human HuH7 cells assessed as necrotic cells at 1 uM after 24 hrs by Annexin V-FITC/propidium iodide staining-based flow cytometric analysis (reference value: 0.03%); assay type: functional
Huh-7 [12] = assay: Induction of apoptosis in human HuH7 cells assessed as viable cells at 1 uM after 48 hrs by Annexin V-FITC/propidium iodide staining-based flow cytometric analysis (reference value: 97.42%); assay type: functional; conditions: Huh-7, 48 h, read-out: Activity
Huh-7 [13] = assay: Induction of apoptosis in human HuH7 cells assessed as early apoptotic cells at 1 uM after 48 hrs by Annexin V-FITC/propidium iodide staining-based flow cytometric analysis (reference value: 0.02%); assay type: functional
Huh-7 [14] = assay: Induction of apoptosis in human HuH7 cells assessed as late apoptotic cells at 1 uM after 48 hrs by Annexin V-FITC/propidium iodide staining-based flow cytometric analysis (reference value: 2.53%); assay type: functional
Huh-7 [15] = assay: Induction of apoptosis in human HuH7 cells assessed as necrotic cells at 1 uM after 48 hrs by Annexin V-FITC/propidium iodide staining-based flow cytometric analysis (reference value: 0.02%); assay type: functional
Huh-7 [16] = assay: Induction of apoptosis in human HuH7 cells assessed as viable cells at 1 uM after 72 hrs by Annexin V-FITC/propidium iodide staining-based flow cytometric analysis (reference value: 97.20%); assay type: functional; conditions: Huh-7, 72 h, read-out: Activity
Huh-7 [17] = assay: Induction of apoptosis in human HuH7 cells assessed as early apoptotic cells at 1 uM after 72 hrs by Annexin V-FITC/propidium iodide staining-based flow cytometric analysis (reference value: 0.03%); assay type: functional
Huh-7 [18] = assay: Induction of apoptosis in human HuH7 cells assessed as late apoptotic cells at 1 uM after 72 hrs by Annexin V-FITC/propidium iodide staining-based flow cytometric analysis (reference value: 2.34%); assay type: functional
Huh-7 [19] = assay: Induction of apoptosis in human HuH7 cells assessed as necrotic cells at 1 uM after 72 hrs by Annexin V-FITC/propidium iodide staining-based flow cytometric analysis (reference value: 0.43%); assay type: functional
Mahlavu [20] = assay: Induction of apoptosis in human Mahlavu cells assessed as viable cells at 1 uM after 24 hrs by Annexin V-FITC/propidium iodide staining-based flow cytometric analysis (reference value: 98.51%); assay type: functional; conditions: read-out: Activity
Mahlavu [21] = assay: Induction of apoptosis in human Mahlavu cells assessed as early apoptotic cells at 1 uM after 24 hrs by Annexin V-FITC/propidium iodide staining-based flow cytometric analysis (reference value: 0.09%); assay type: functional
Mahlavu [22] = assay: Induction of apoptosis in human Mahlavu cells assessed as late apoptotic cells at 1 uM after 24 hrs by Annexin V-FITC/propidium iodide staining-based flow cytometric analysis (reference value: 1.28%); assay type: functional
Mahlavu [23] = assay: Induction of apoptosis in human Mahlavu cells assessed as necrotic cells at 1 uM after 24 hrs by Annexin V-FITC/propidium iodide staining-based flow cytometric analysis (reference value: 0.13%); assay type: functional
Mahlavu [24] = assay: Induction of apoptosis in human Mahlavu cells assessed as viable cells at 1 uM after 48 hrs by Annexin V-FITC/propidium iodide staining-based flow cytometric analysis (reference value: 98.48%); assay type: functional; conditions: read-out: Activity
Mahlavu [25] = assay: Induction of apoptosis in human Mahlavu cells assessed as early apoptotic cells at 1 uM after 48 hrs by Annexin V-FITC/propidium iodide staining-based flow cytometric analysis (reference value: 0%); assay type: functional
Mahlavu [26] = assay: Induction of apoptosis in human Mahlavu cells assessed as late apoptotic cells at 1 uM after 48 hrs by Annexin V-FITC/propidium iodide staining-based flow cytometric analysis (reference value: 1.45%); assay type: functional
Mahlavu [27] = assay: Induction of apoptosis in human Mahlavu cells assessed as necrotic cells at 1 uM after 48 hrs by Annexin V-FITC/propidium iodide staining-based flow cytometric analysis (reference value: 0.07%); assay type: functional
Mahlavu [28] = assay: Induction of apoptosis in human Mahlavu cells assessed as viable cells at 1 uM after 72 hrs by Annexin V-FITC/propidium iodide staining-based flow cytometric analysis (reference value: 96.05%); assay type: functional; conditions: read-out: Activity
Mahlavu [29] = assay: Induction of apoptosis in human Mahlavu cells assessed as early apoptotic cells at 1 uM after 72 hrs by Annexin V-FITC/propidium iodide staining-based flow cytometric analysis (reference value: 0.24%); assay type: functional
Mahlavu [30] = assay: Induction of apoptosis in human Mahlavu cells assessed as late apoptotic cells at 1 uM after 72 hrs by Annexin V-FITC/propidium iodide staining-based flow cytometric analysis (reference value: 3.48%); assay type: functional
Mahlavu [31] = assay: Induction of apoptosis in human Mahlavu cells assessed as necrotic cells at 1 uM after 72 hrs by Annexin V-FITC/propidium iodide staining-based flow cytometric analysis (reference value: 0.22%); assay type: functional
[32] = Homo sapiens, Huh-7, 72 h, read-out: IC50
[33] = Homo sapiens, Mahlavu, 72 h, read-out: IC50
[34] = Homo sapiens, MCF7, 72 h, read-out: IC50
[35] = Homo sapiens, HCT-116, 72 h, read-out: IC50
[36] = Homo sapiens, MCF-12A, 72 h, read-out: IC50

COc1ccc2cc(CN3CCCCC3C(=O)[O-])c3cc(OC)c(OC)cc3c2c1.[K+] (configuration not stated)
IC50 (Huh-7 [1]; huh-7): Not Active
IC50 (Mahlavu [2]; mahlavu): Not Active
IC50 (MCF7; mcf7): Not Active
IC50 (HCT-116; hct-116): Not Active
IC50 (Hep 3B2; hep 3b2): Not Active
IC50 (HepG2): Not Active
IC50 (SNU-475; snu-475): Not Active
IC50 [3]: Not Active
IC50 (MCF-12A; mcf-12a): Non-Toxic

COc1ccc2c3c(c4cc(OC)c(OC)cc4c2c1)CN1CCCCC1C3=O (configuration not stated)
IC50 (Huh-7 [1]; [32]): 12 µM
IC50 (Mahlavu [2]; [33]): 35 µM
IC50 (MCF7; [34]): 7 µM
IC50 (HCT-116; [35]): 8.1 µM
IC50 (Hep 3B2; Homo sapiens, Hep3B, 72 h, read-out: IC50): 45 µM
IC50 (HepG2): Not Active
IC50 (SNU-475; Homo sapiens, SNU-475, 72 h, read-out: IC50): 19.1 µM
IC50 ([3]; Homo sapiens, 72 h, read-out: IC50): 5 µM
IC50 (MCF-12A; mcf-12a): Non-Toxic

COc1ccc(/C=C(/C(=O)NCCCn2ccnc2)c2ccc(OC)c(OC)c2)cc1
IC50 (Huh-7 [1]; huh-7): Not Active
IC50 (Mahlavu [2]; mahlavu): Not Active

COc1ccc2cc(C(=O)NCCCn3ccnc3)c3cc(OC)c(OC)cc3c2c1
IC50 (Huh-7 [1]; [32]): 19.2 µM
IC50 (Mahlavu [2]; [33]): 54 µM

COc1ccc(/C=C(/CNCCCn2ccnc2)c2ccc(OC)c(OC)c2)cc1
IC50 (Huh-7 [1]; [32]): 9.3 µM
IC50 (Mahlavu [2]; [33]): 13.8 µM

COc1ccc2cc(CNCCCn3ccnc3)c3cc(OC)c(OC)cc3c2c1
IC50 (Huh-7 [1]; huh-7): Not Active
IC50 (Mahlavu [2]; mahlavu): Not Active

CC[C@@]1(O)C(=O)OCc2c1cc1n(c2=O)Cc2cc3ccccc3nc2-1
Activity (Huh-7 [4]): Active
Activity (Mahlavu [5]): Active

COc1ccc2c3c(c4cc(OC)c(OC)cc4c2c1)CN1CCCC[C@@H]1[C@@H]3O (racemic)
IC50 (Huh-7 [1]; [32]): 0.017 µM
IC50 (Mahlavu [2]; [33]): > 0.05 µM
IC50 (MCF7; [34]): 0.021 µM
IC50 (HCT-116; [35]): 0.007 µM
IC50 (MCF-12A; [36]): 0.1 µM
IC50 (MCF-10A): 0.14 µM
Activity (Mahlavu [6]): Active
Activity (Mahlavu [7]): Active
viability at 1 µM (Huh-7 [8]): 99.1%
Activity (Huh-7 [9]): 0.05%
Activity (Huh-7 [10]): 0.82%
Activity (Huh-7 [11]): 0.02%
viability at 1 µM (Huh-7 [12]): 93%
Activity (Huh-7 [13]): 0.07%
Activity (Huh-7 [14]): 6.75%
Activity (Huh-7 [15]): 0.21%
viability at 1 µM (Huh-7 [16]): 83%
Activity (Huh-7 [17]): 0%
Activity (Huh-7 [18]): 16.83%
Activity (Huh-7 [19]): 0.16%
viability at 1 µM (Mahlavu [20]): 92.7%
Activity (Mahlavu [21]): 0.03%
Activity (Mahlavu [22]): 6.72%
Activity (Mahlavu [23]): 0.58%
viability at 1 µM (Mahlavu [24]): 70.2%
Activity (Mahlavu [25]): 0%
Activity (Mahlavu [26]): 29.29%
Activity (Mahlavu [27]): 0.54%
viability at 1 µM (Mahlavu [28]): 29.4%
Activity (Mahlavu [29]): 0%
Activity (Mahlavu [30]): 69.05%
Activity (Mahlavu [31]): 1.59%

COc1ccc2c3c(c4cc(OC)c(OC)cc4c2c1)CN1CCCC[C@@H]1[C@H]3O (racemic)
IC50 (Huh-7 [1]; [32]): 0.306 µM
IC50 (Mahlavu [2]; [33]): > 0.05 µM
IC50 (MCF7; [34]): 0.016 µM
IC50 (HCT-116; [35]): 0.043 µM
IC50 (MCF-12A; [36]): > 0.05 µM
IC50 (MCF-10A): 0.8 µM
Activity (Mahlavu [6]): Active
Activity (Mahlavu [7]): Active
viability at 1 µM (Huh-7 [8]): 99.1%
Activity (Huh-7 [9]): 0%
Activity (Huh-7 [10]): 0.81%
Activity (Huh-7 [11]): 0.07%
viability at 1 µM (Huh-7 [12]): 96.4%
Activity (Huh-7 [13]): 0.07%
Activity (Huh-7 [14]): 3.38%
Activity (Huh-7 [15]): 0.13%
viability at 1 µM (Huh-7 [16]): 95%
Activity (Huh-7 [17]): 0.05%
Activity (Huh-7 [18]): 4.69%
Activity (Huh-7 [19]): 0.23%
viability at 1 µM (Mahlavu [20]): 96.2%
Activity (Mahlavu [21]): 0.02%
Activity (Mahlavu [22]): 3.47%
Activity (Mahlavu [23]): 0.33%
viability at 1 µM (Mahlavu [24]): 93.8%
Activity (Mahlavu [25]): 0%
Activity (Mahlavu [26]): 5.9%
Activity (Mahlavu [27]): 0.32%
viability at 1 µM (Mahlavu [28]): 88.9%
Activity (Mahlavu [29]): 0%
Activity (Mahlavu [30]): 10.53%
Activity (Mahlavu [31]): 0.61%
